Measured values: ChEMBL document CHEMBL1687813 (Antimicrob Agents Chemother, 2010)
Converted amounts (≈) assume the structure as drawn.

Columns and labels:
[1] = tested on: Mycolicibacterium smegmatis; assay: Antimicrobial activity against Mycobacterium smegmatis mc27093 harboring Mycobacterium tuberculosis H37Ra attBL5:::Ptc::pzaA from Mycobacterium tuberculosis after 11 days by broth microdilution method at pH 6; type: functional; conditions: mc27093, 264 h
Summary of the method: (§1)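 Tubercle bacilli were diluted to 10^6 CFU/ml in supplemented 7H9 containing graded PZA or 5-Cl PZA, at pH 6.0 or neutral pH 6.8. Cultures were incubated 11 days at 37°C. The MIC is the lowest concentration blocking visible growth. Integrated amidase constructs were induced with 50 ng/ml anhydrotetracycline.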

[2] = tested on: Mycolicibacterium smegmatis; assay: Antimicrobial activity against Mycobacterium smegmatis mc27092 harboring Mycobacterium tuberculosis H37Ra attBL5:::Ptc::pzaAMsmeg after 48 hrs by broth microdilution method at pH 6; type: functional; conditions: mc27092, 48 h
[3] = tested on: Mycolicibacterium smegmatis; assay: Antimicrobial activity against Mycobacterium smegmatis mc27092 harboring Mycobacterium tuberculosis H37Ra attBL5:::Ptc::pzaAMsmeg after 11 days by broth microdilution method at pH 6.8; type: functional; conditions: mc27092, 264 h; summary of the method: as §1
[4] = tested on: Mycobacterium tuberculosis variant bovis BCG; assay: Antimicrobial activity against Mycobacterium bovis BCG Pasteur after 11 days by broth microdilution method at pH 6.8; type: functional; conditions: 264 h; summary of the method: as §1
[5] = tested on: Mycolicibacterium smegmatis; assay: Antimicrobial activity against Mycobacterium smegmatis mc27093 harboring Mycobacterium tuberculosis H37Ra attBL5:::Ptc::pzaA from Mycobacterium tuberculosis after 11 days by broth microdilution method at pH 6.8; type: functional; conditions: mc27093, 264 h; summary of the method: as §1
[6] = biological target: T1, PYRAZINAMIDASE/NICOTINAMIDAS PNCA (PZase) (Mycobacterium bovis) (UniProt Q93SP7); assay: Activity of pyrazinamidase in Mycobacterium bovis BCG Pasteur assessed as compound turnover per ml of microbial cells after 30 mins by calorimetric analysis; conditions: Mycobacterium tuberculosis variant bovis BCG
T1 sequence (whole entry): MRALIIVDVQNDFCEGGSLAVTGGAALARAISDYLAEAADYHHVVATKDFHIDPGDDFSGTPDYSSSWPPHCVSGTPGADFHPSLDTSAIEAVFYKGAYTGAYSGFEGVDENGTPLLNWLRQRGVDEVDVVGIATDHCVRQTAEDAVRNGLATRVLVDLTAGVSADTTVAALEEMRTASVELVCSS
Summary of the method: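 Whole-cell colorimetric amidase assay: log-phase cells were pelleted and resuspended in sterile water with 0.05% tyloxapol. Substrate (PZA or 5-Cl PZA) was added to 2 mM at 37°C with shaking and sampled at intervals. Clarified aliquots received ferrous ammonium sulfate (20 mM final), stood 30 min at 4°C, were re-spun, and were read at OD468. Extinction coefficients were 0.68 (PA) and 0.47 (5-Cl PA) per mM. Activity is nmol/min per ml of cells (OD600).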

[7] = tested on: Mycobacterium tuberculosis variant bovis BCG; assay: Antimicrobial activity against Mycobacterium bovis BCG Pasteur after 11 days by broth microdilution method at pH 6; type: functional; conditions: 264 h; summary of the method: as §1

Structure (SMILES) | MIC [1] [µg/mL] | MIC [2] [µg/mL] | MIC [3] [µg/mL] | MIC [4] [µg/mL] | MIC [5] [µg/mL] | Activity [6] [nmol/min] | MIC [7] [µg/mL]
NC(=O)c1cnc(Cl)cn1 | 200 (≈ 1270 µM) | 25 (≈ 159 µM) | 12.5 (≈ 79.3 µM) | 100 (≈ 635 µM) | 12.5 (≈ 79.3 µM) | 0.11 | 25 (≈ 159 µM)
NC(=O)c1cnccn1 [PYRAZINAMIDE] | 12.5 (≈ 102 µM) | 62.5 (≈ 508 µM) | > 1000 | 25 (≈ 203 µM) | 12.5 (≈ 102 µM) | 0.015 | 50 (≈ 406 µM)
